The list is not random: actives were taken first. Their share in the collection is about 0.77%.
Pf gametocyte – inhibitors of late stage P. falciparum gametocyte viability. P. falciparum stage V gametocytes, ATP luminescence, 24 h. inhibition, % at 10.9 µM. actives 0.065% (n = 150,000);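 active = inhibition above the mean plus 3 SD of compounds within the control limits, set per campaign, cut at about 38% in these data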;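 also: 0% = DMSO wells and 100% = medium only without gametocytes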
S1P4 antag – blocks the human S1P4 receptor. actives 0.26% (n = 220,000). S1P4-expressing cells, antagonist mode, reporter read-out. AID 1510. inhibition, % at 4.98 µM; in the data active = inhibition above about 29%;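 also: 0% = wells stimulated with agonist and 100% = vehicle wells without agonist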
Target sequence (O95977 whole entry, looked up): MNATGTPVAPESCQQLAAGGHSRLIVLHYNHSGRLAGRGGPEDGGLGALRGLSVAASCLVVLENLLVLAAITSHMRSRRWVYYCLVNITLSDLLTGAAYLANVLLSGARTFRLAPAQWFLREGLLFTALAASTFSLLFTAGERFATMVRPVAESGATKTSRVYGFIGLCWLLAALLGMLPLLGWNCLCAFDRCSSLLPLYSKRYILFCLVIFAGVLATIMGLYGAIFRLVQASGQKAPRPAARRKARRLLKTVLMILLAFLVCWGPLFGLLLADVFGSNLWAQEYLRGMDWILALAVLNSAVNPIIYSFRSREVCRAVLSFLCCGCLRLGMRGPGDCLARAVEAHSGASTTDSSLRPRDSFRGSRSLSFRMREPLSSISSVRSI
S1P4 agonist – agonists of human S1P4 receptor. actives 0.35% (n = 220,000). O95977. activation, % at 4.98 µM. AID 1509. S1P4-expressing cell line, agonist reporter assay; in the data active = activation above about 11%;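 also: 0% = DMSO vehicle and 100% = reference agonist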
S1P3 antagonist – antagonists of human S1P3 receptor. inhibition, % at 4.98 µM. CHO S1P3 NFAT-BLA reporter, FRET fluorescence, antagonist mode. Q99500. actives 0.27% (n = 170,000);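 active = inhibition above the plate cutoff, the mean inhibition of test wells on that plate plus 3 SD, cut at about 28% in these data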;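 also: cells challenged with S1P at its EC80 of 0.8 µM; blue over green emission ratio from cleaved BLA substrate after 4 h stimulation; 0% = S1P-stimulated wells and 100% = unstimulated DMSO-only wells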
Biofilm kill mix – mixtures killing C. albicans biofilm; actives 0.02% (n = 120,000); inhibition, % at 7.6 µM; C. albicans biofilm persisters + clotrimazole, fluorescence viability; primary screen in compound mixtures of four per well; AID 1242;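 active = inhibition above 30.3% in the primary screen of four-compound pools, then above 30% when the compound was retested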;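 also: compounds exposed to preformed 24 h biofilms for 48 h; 0% = untreated biofilm control and 100% = clotrimazole plus chlorhexidine kill blank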
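System: C. albicans CAF4-2 wild-type biofilms; Medium: RPMI/MOPS medium, pH 7.0; Reagent: Clotrimazole, 50 µg/mL; Times: biofilm formation 24 h, compound exposure 48 h, 37 °C; Detection: 2-h Alamar Blue fluorescence, 535/590 nm excitation/emission; Evaluation: percent inhibition of biofilm viability.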
* marks the source's active call; other numbers are inactive results.

What do the screens show for `COc1ccc(C(C)(C)C)cc1NC(=O)Nc1ccc2c(c1)OCO2`?
Pf gametocyte: -14.9; S1P4 antag: 0.6; S1P4 agonist: -2.2; S1P3 antagonist: 59.4*

Results for CC(=O)c1ccc(N2CCN(c3ncc(C(F)(F)F)cc3Cl)CC2)cc1 ?
S1P4 antag: -9.8; S1P4 agonist: 1.6

Results for O=C(CNc1n[nH]c(=O)[nH]c1=O)N/N=C/c1ccccc1 ?
Pf gametocyte: -31.2; S1P4 antag: -1.5; S1P4 agonist: 0.7; S1P3 antagonist: -9.5; Biofilm kill mix: 16.1

How did COc1ccc(NC(=O)CSc2ccccc2)c([N+](=O)[O-])c1 do in these assays?
Pf gametocyte: -12.7; S1P4 antag: 3.9; S1P4 agonist: -1.3; S1P3 antagonist: -2.8; Biofilm kill mix: 5.7

Results for O=C(C1=NN(c2ccccc2)C2C(=O)N(c3cccc(Cl)c3)C(=O)C12)c1ccccc1 (stereo not given) ?
Pf gametocyte: 4.2; S1P4 antag: 2.6; S1P4 agonist: -3.4; S1P3 antagonist: 28.4*; Biofilm kill mix: 12.6

What do the screens show for `CCOc1cc(N2CCOCC2)c(OCC)cc1NC(=O)CN1C(=O)NC(Cc2ccccc2)C1=O` (stereo not given)?
Pf gametocyte: 7.5; S1P4 antag: -30.5; S1P4 agonist: 12.0*; S1P3 antagonist: -7.0

How did CCNC(=O)c1ccc2c(c1)S(=O)(=O)c1ccccc1C2=O do in these assays?
S1P4 antag: 4.6; S1P4 agonist: -0.2; S1P3 antagonist: 85.2*

How did O=C(N/N=C/c1ccc(-c2cccc([N+](=O)[O-])c2)o1)[C@H]1C[C@@H]1c1ccccc1 do in these assays?
Pf gametocyte: 1.0; S1P4 antag: -0.5; S1P4 agonist: -1.5; S1P3 antagonist: 13.0; Biofilm kill mix: 14.8

How did CCN(CC)C(=O)c1[nH]cnc1C(=O)N[C@@H](C)C(=O)OC(C)(C)C do in these assays?
Pf gametocyte: 1.3; S1P4 antag: -1.2; S1P4 agonist: 0.2; S1P3 antagonist: -12.8; Biofilm kill mix: 19.6

What do the screens show for `N#Cc1cccc(C#N)c1Oc1ccc(N)cc1`?
Pf gametocyte: -5.5; S1P4 antag: -7.6; S1P4 agonist: -0.4; S1P3 antagonist: -0.3; Biofilm kill mix: 24.3

Results for CCn1c(N)nc2c1c(=O)n(C)c(=O)n2C ?
S1P4 antag: -2.5; S1P4 agonist: -2.2; S1P3 antagonist: 23.9

How did CCN1CCN(c2ncnc3c2cnn3-c2ccccc2)CC1 do in these assays?
S1P4 antag: 0.4; S1P4 agonist: -0.3; S1P3 antagonist: 90.1*

How did Brc1cccc(CN2CCN(c3ncccn3)CC2)c1 do in these assays?
Pf gametocyte: -0.7

How did N#CCCS(=O)(=O)c1nnnn1-c1ccccc1 do in these assays?
S1P4 antag: 38.4*; S1P4 agonist: -6.7; S1P3 antagonist: 21.0

What do the screens show for `COc1ccccc1NC(=O)N1CCCC(C(=O)Nc2cccc(C)c2C)C1` (stereo not given)?
S1P4 antag: -3.2; S1P4 agonist: 0.7; S1P3 antagonist: -6.2

How did COc1ccc2nc3sc(C(=O)NCc4cccs4)c(N)c3cc2c1 do in these assays?
Pf gametocyte: 1.4; S1P4 antag: -1.4; S1P4 agonist: 0.1; S1P3 antagonist: 54.0*

Results for O=[N+]([O-])c1cc(S(=O)(=O)NCCN2CCOCC2)ccc1Sc1nnnn1-c1ccccc1 ?
S1P4 antag: 8.6; S1P4 agonist: 1.5; S1P3 antagonist: 2.1; Biofilm kill mix: 21.5

What do the screens show for `O=C(Nc1nc(-c2ccccc2)cs1)C1CCCCN1S(=O)(=O)c1ccccc1` (stereo not given)?
S1P4 antag: -0.8; S1P4 agonist: -0.2; S1P3 antagonist: 97.7*

Results for CC[n+]1ccc(/C=C/c2ccc(N(C)C)cc2)c2ccccc21 ?
Pf gametocyte: 17.6; S1P4 antag: -27.1; S1P4 agonist: -1.4; S1P3 antagonist: 6.1; Biofilm kill mix: 35.0*

Results for COc1cccc2c1C(CO)N1C(C#N)C3CC(C(=O)O)C(C1C2)N3C (stereo not given) ?
S1P4 antag: 93.6*; S1P4 agonist: -0.1; S1P3 antagonist: 27.0; Biofilm kill mix: 25.7

Results for COc1ccc(CC(=O)Nc2cccc(-c3nnc(-c4cccc(C)c4)o3)c2)cc1OC ?
S1P4 antag: -19.5; S1P4 agonist: -0.7; S1P3 antagonist: 84.7*

How did CCN(CC)c1ccc(/C=C2\SC(=O)N(C(C)C)C2=O)o1 do in these assays?
S1P4 antag: 21.5; S1P4 agonist: 0.6; S1P3 antagonist: 5.7; Biofilm kill mix: 18.4

What do the screens show for `CCCCCCCCNC1=CC(=O)CC(C)(C)C1`?
Pf gametocyte: 5.1; S1P4 antag: 6.0; S1P4 agonist: -0.4; S1P3 antagonist: 10.6; Biofilm kill mix: 22.5

Results for O=S(=O)(c1ccc(F)cc1)c1snnc1-c1ccccc1 ?
Pf gametocyte: -14.3; S1P4 antag: 8.8; S1P4 agonist: -1.3; S1P3 antagonist: -16.8; Biofilm kill mix: 13.3
